Experimental data collected from several papers.
Mode: inhibitor
CHEK2: Serine/threonine-protein kinase Chk2 (CHEK2, Homo sapiens, UniProt O96017)

CCOc1cc(-c2nncn2C)ccc1Nc1ncc2cc(C)nc(NCC(C)(C)C)c2n1
inhibition (CHEK2; enzyme activity, FRET; 1 µM): < 15%

CNC(=O)c1cc(Oc2ccc(NC(=O)Nc3ccc(Cl)c(C(F)(F)F)c3)cc2)ccn1
inhibition (CHEK2; enzyme activity; 0.3 µM): -5%

CN(C)C1CCN(CC#Cc2nn(C3CCCC3)c3nc(NCc4ccccc4)ncc23)C1 (centres unmarked)
inhibition (CHEK2; enzyme activity, FRET; 10 µM): 17%

CCCS(=O)(=O)Nc1ccc(F)c(C(=O)c2c[nH]c3ncc(-c4ccc(Cl)cc4)cc23)c1F
inhibition (CHEK2; enzyme activity; 1 µM): < 10%

CNc1cc(Oc2cc(C(=O)Nc3cc(N4CCN(C)CC4)cc(C(F)(F)F)c3)ccc2C)ncn1
inhibition (CHEK2; target engagement in cells, chemoproteomics; Huh-7; 1 µM): -100%

COc1cc2ncnc(Nc3ccc(Oc4ccccc4)c(C)c3C)c2cc1OC
inhibition (CHEK2; enzyme activity; 1 µM): 36%

CN(c1ncccc1CNc1nc(Nc2ccc3c(c2)CC(=O)N3)ncc1C(F)(F)F)S(C)(=O)=O
inhibition (CHEK2; enzyme activity; 1 µM): 33.1%

CN1CC(Oc2cnc(C#N)cc2-c2ccn3nc(NC(=O)C4CC4)cc3c2)C1
inhibition (CHEK2; enzyme activity; 1 µM): 0%

Cc1ncc([N+](=O)[O-])n1C(=NO)c1ccccc1C(F)(F)F
inhibition (CHEK2; enzyme activity; 10 µM): 17.1%

CNc1cccc2cc(C(=O)Nc3ccc(C(=O)O)cc3)c(=O)[nH]c12
inhibition (CHEK2; enzyme activity; 10 µM): 15%

COc1cc2ncnc(Nc3ccc(Oc4ccccc4)cc3C)c2cc1OC
inhibition (CHEK2; enzyme activity; 1 µM): 83%

CSc1nc(C)c(-c2ccnc(Nc3ccc(N4CCOCC4)cc3)c2)[nH]1
inhibition (CHEK2; enzyme activity; 10 µM): -5.4%

Cc1ccc(Nc2nccc(N(C)c3ccc4c(C)n(C)nc4c3)n2)cc1S(N)(=O)=O
inhibition (Serine/threonine-protein kinase Chk2 (CHEK2, Homo sapiens, UniProt O96017, I157T); enzyme activity; 10 µM): 30%

CCN1CCN(Cc2ccc(NC(=O)c3ccc(C)c(Oc4ccnc5[nH]ccc45)c3)cc2C(F)(F)F)CC1
inhibition (CHEK2; target engagement in cells, chemoproteomics; A-375; 0.5 µM): -16.3%
